Test results from ChEMBL document CHEMBL1151684, “Synthesis and antitumoral activity of novel 3-(2-substituted-1,3,4-oxadiazol-5-yl) and 3-(5-substituted-1,2,4-triazol-3-yl) beta-carboline derivatives” (2008).

System: K562
Test: Growth inhibition of human K-562 cells after 48 hrs by sulforhodamine B assay
Assay type: functional
Details: K562, 48 h
Outline: (§1)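 Sulforhodamine B colorimetric assay following the NCI standard protocol, with doxorubicin as positive control. Each compound was tested at four concentrations in 10-fold dilutions (0.25 to 250). GI50, the concentration giving 50% growth reduction versus untreated control cells, was derived from dose–response curves.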

Going from `CSc1nnc(-c2cc3c([nH]c4ccccc43)c(-c3ccc(N(C)C)cc3)n2)o1` to `CSc1nnc(-c2cc3c([nH]c4ccccc43)c(-c3ccc(O)cc3)n2)o1`, the GI50 falls from > 100 µM to 10.8 µM.

First: CSc1nnc(-c2cc3c([nH]c4ccccc43)c(-c3ccccc3Cl)n2)o1
Second: COc1ccc(-c2nc(-c3n[nH]c(=S)[nH]3)cc3c2[nH]c2ccccc23)cc1
The GI50 of the first is lower: 0.17 µM for the first, > 100 µM for the second.

With `CSc1nnc(-c2cc3c([nH]c4ccccc43)c(-c3ccccc3Cl)n2)o1` the LC50 (concentration causing 50% net cell kill) was > 100 µM.

In order of falling TGI:
1. CSc1nnc(-c2cc3c([nH]c4ccccc43)c(-c3ccccc3Cl)n2)o1  68.4 µM
2. CSc1nnc(-c2cc3c([nH]c4ccccc43)c(-c3ccc(O)cc3)n2)o1  28.8 µM

System: MCF7
Test: Growth inhibition of human MCF7 cells after 48 hrs by sulforhodamine B assay
Assay type: functional
Details: MCF7, 48 h
Outline: as §1

First: CSc1nnc(-c2cc3c([nH]c4ccccc43)c(-c3ccc(N(C)C)cc3)n2)o1
Second: CSc1nnc(-c2cc3c([nH]c4ccccc43)c(-c3ccc(O)cc3)n2)o1
The GI50 of the first is higher: > 100 µM for the first, 7.42 µM for the second.

Going from `CSc1nnc(-c2cc3c([nH]c4ccccc43)c(-c3ccccc3Cl)n2)o1` to `COc1ccc(-c2nc(-c3n[nH]c(=S)[nH]3)cc3c2[nH]c2ccccc23)cc1`, the GI50 rises from 16.8 µM to > 100 µM.

Going from `CSc1nnc(-c2cc3c([nH]c4ccccc43)c(-c3ccccc3Cl)n2)o1` to `CSc1nnc(-c2cc3c([nH]c4ccccc43)c(-c3ccc(O)cc3)n2)o1`, the LC50 (concentration killing 50% of cells) falls from > 100 µM to 80.3 µM.

In order of rising TGI:
1. CSc1nnc(-c2cc3c([nH]c4ccccc43)c(-c3ccc(O)cc3)n2)o1  23.4 µM
2. CSc1nnc(-c2cc3c([nH]c4ccccc43)c(-c3ccccc3Cl)n2)o1  51.9 µM

System: not listed separately
Test: Growth inhibition of human NCI-460 cells after 48 hrs by sulforhodamine B assay
Assay type: functional
Details: NCI-460, 48 h
Outline: as §1

Going from `CSc1nnc(-c2cc3c([nH]c4ccccc43)c(-c3ccc(N(C)C)cc3)n2)o1` to `CSc1nnc(-c2cc3c([nH]c4ccccc43)c(-c3ccc(O)cc3)n2)o1`, the GI50 falls from > 100 µM to 17.8 µM.

First: CSc1nnc(-c2cc3c([nH]c4ccccc43)c(-c3ccccc3Cl)n2)o1
Second: COc1ccc(-c2nc(-c3n[nH]c(=S)[nH]3)cc3c2[nH]c2ccccc23)cc1
The GI50 of the first is 16-fold higher: 1.64 µM for the first, 0.1 µM for the second.

`CSc1nnc(-c2cc3c([nH]c4ccccc43)c(-c3ccccc3Cl)n2)o1` and `CSc1nnc(-c2cc3c([nH]c4ccccc43)c(-c3ccc(O)cc3)n2)o1` cannot be ordered by LC50 (concentration for 50% net cell kill): > 100 µM for the first, > 100 µM for the second.

In order of rising TGI:
1. CSc1nnc(-c2cc3c([nH]c4ccccc43)c(-c3ccccc3Cl)n2)o1  4.2 µM
2. CSc1nnc(-c2cc3c([nH]c4ccccc43)c(-c3ccc(O)cc3)n2)o1  73.4 µM

System: 786-0
Test: Growth inhibition of human 786-0 cells after 48 hrs by sulforhodamine B assay
Assay type: functional
Details: 786-0, 48 h
Outline: as §1

First: CSc1nnc(-c2cc3c([nH]c4ccccc43)c(-c3ccc(N(C)C)cc3)n2)o1
Second: CSc1nnc(-c2cc3c([nH]c4ccccc43)c(-c3ccc(O)cc3)n2)o1
The GI50 of the first is higher: > 100 µM for the first, 11.8 µM for the second.

Compared with `CSc1nnc(-c2cc3c([nH]c4ccccc43)c(-c3ccccc3Cl)n2)o1`, `COc1ccc(-c2nc(-c3n[nH]c(=S)[nH]3)cc3c2[nH]c2ccccc23)cc1` is 6.5-fold lower in GI50: 48.6 µM for the first, 7.48 µM for the second.

First: CSc1nnc(-c2cc3c([nH]c4ccccc43)c(-c3ccccc3Cl)n2)o1
Second: CSc1nnc(-c2cc3c([nH]c4ccccc43)c(-c3ccc(O)cc3)n2)o1
The TGI of the first is higher: > 100 µM for the first, 24.8 µM for the second.

Same assay, conditions: 786-0, 48 h, read-out: LC50 (the source's name)

In the case of `CSc1nnc(-c2cc3c([nH]c4ccccc43)c(-c3ccc(O)cc3)n2)o1`, the CC50 is reported as 51.9 µM.

System: HT-29
Test: Growth inhibition of human HT-29 cells after 48 hrs by sulforhodamine B assay
Assay type: functional
Details: HT-29, 48 h
Outline: as §1

Compared with `CSc1nnc(-c2cc3c([nH]c4ccccc43)c(-c3ccc(N(C)C)cc3)n2)o1`, `CSc1nnc(-c2cc3c([nH]c4ccccc43)c(-c3ccc(O)cc3)n2)o1` is 6.8-fold lower in GI50: 87.4 µM for the first, 12.8 µM for the second.

First: CSc1nnc(-c2cc3c([nH]c4ccccc43)c(-c3ccccc3Cl)n2)o1
Second: COc1ccc(-c2nc(-c3n[nH]c(=S)[nH]3)cc3c2[nH]c2ccccc23)cc1
The GI50 of the first is lower: 8.02 µM for the first, > 100 µM for the second.

`CSc1nnc(-c2cc3c([nH]c4ccccc43)c(-c3ccccc3Cl)n2)o1` and `CSc1nnc(-c2cc3c([nH]c4ccccc43)c(-c3ccc(O)cc3)n2)o1` cannot be ordered by LC50 (concentration killing 50% of the cells present at the start): > 100 µM for the first, > 100 µM for the second.

In order of rising TGI:
1. CSc1nnc(-c2cc3c([nH]c4ccccc43)c(-c3ccc(O)cc3)n2)o1  35 µM
2. CSc1nnc(-c2cc3c([nH]c4ccccc43)c(-c3ccccc3Cl)n2)o1  99.6 µM

System: not listed separately
Test: Growth inhibition of human PCO3 cells after 48 hrs by sulforhodamine B assay
Assay type: functional
Details: PCO3, 48 h
Outline: as §1

Going from `CSc1nnc(-c2cc3c([nH]c4ccccc43)c(-c3ccc(N(C)C)cc3)n2)o1` to `CSc1nnc(-c2cc3c([nH]c4ccccc43)c(-c3ccc(O)cc3)n2)o1`, the GI50 falls from 92.6 µM to 10.5 µM (8.8-fold).

First: CSc1nnc(-c2cc3c([nH]c4ccccc43)c(-c3ccccc3Cl)n2)o1
Second: COc1ccc(-c2nc(-c3n[nH]c(=S)[nH]3)cc3c2[nH]c2ccccc23)cc1
The GI50 of the first is lower: 1.03 µM for the first, > 100 µM for the second.

In order of rising LC50 (concentration killing 50% of cells):
1. CSc1nnc(-c2cc3c([nH]c4ccccc43)c(-c3ccc(O)cc3)n2)o1  59.2 µM
2. CSc1nnc(-c2cc3c([nH]c4ccccc43)c(-c3ccccc3Cl)n2)o1  73.5 µM

In order of rising TGI:
1. CSc1nnc(-c2cc3c([nH]c4ccccc43)c(-c3ccccc3Cl)n2)o1  3.8 µM
2. CSc1nnc(-c2cc3c([nH]c4ccccc43)c(-c3ccc(O)cc3)n2)o1  24.8 µM

System: OVCAR
Test: Growth inhibition of human OVCAR cells after 48 hrs by sulforhodamine B assay
Assay type: functional
Details: not given
Outline: as §1

First: CSc1nnc(-c2cc3c([nH]c4ccccc43)c(-c3ccc(N(C)C)cc3)n2)o1
Second: CSc1nnc(-c2cc3c([nH]c4ccccc43)c(-c3ccc(O)cc3)n2)o1
The GI50 of the first is higher: > 100 µM for the first, 13.5 µM for the second.

Going from `CSc1nnc(-c2cc3c([nH]c4ccccc43)c(-c3ccccc3Cl)n2)o1` to `COc1ccc(-c2nc(-c3n[nH]c(=S)[nH]3)cc3c2[nH]c2ccccc23)cc1`, the GI50 rises from 0.01 µM to > 100 µM.

In order of falling LC50 (concentration killing 50% of the cells, NCI protocol):
1. CSc1nnc(-c2cc3c([nH]c4ccccc43)c(-c3ccc(O)cc3)n2)o1  100 µM
2. CSc1nnc(-c2cc3c([nH]c4ccccc43)c(-c3ccccc3Cl)n2)o1  10.1 µM

In order of falling TGI:
1. CSc1nnc(-c2cc3c([nH]c4ccccc43)c(-c3ccc(O)cc3)n2)o1  35 µM
2. CSc1nnc(-c2cc3c([nH]c4ccccc43)c(-c3ccccc3Cl)n2)o1  0.1 µM

System: UACC-62
Test: Growth inhibition of human UACC-62 cells after 48 hrs by sulforhodamine B assay
Assay type: functional
Details: UACC-62, 48 h
Outline: as §1

Going from `CSc1nnc(-c2cc3c([nH]c4ccccc43)c(-c3ccc(N(C)C)cc3)n2)o1` to `CSc1nnc(-c2cc3c([nH]c4ccccc43)c(-c3ccc(O)cc3)n2)o1`, the GI50 falls from > 100 µM to 19.1 µM.

Going from `CSc1nnc(-c2cc3c([nH]c4ccccc43)c(-c3ccccc3Cl)n2)o1` to `COc1ccc(-c2nc(-c3n[nH]c(=S)[nH]3)cc3c2[nH]c2ccccc23)cc1`, the GI50 rises from 15.2 µM to 66.8 µM (4.4-fold).

`CSc1nnc(-c2cc3c([nH]c4ccccc43)c(-c3ccccc3Cl)n2)o1` and `CSc1nnc(-c2cc3c([nH]c4ccccc43)c(-c3ccc(O)cc3)n2)o1` cannot be ordered by TGI: > 100 µM for the first, > 100 µM for the second.
